Experimental data taken from ChEMBL document CHEMBL1154752, “Discovery of a new and efficient small molecule for neuronal differentiation from mesenchymal stem cell” (J Med Chem, 2009).
The source made the active and inactive calls. The rule behind the calls is not given here.

Experiments:
Mesenchymal stem cell [1] = experiment: Induction of neuronal differentiation in Fisher rat mesenchymal stem cells assessed as induction of Sizn1 gene expression after 2 days by quantitative PCR; type: functional, cell-based
Outline: (§1)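 MSCs incubated at 10 and 20 μM for 2 days beside a DMSO control. mRNA levels measured by quantitative PCR, three independent runs.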

Mesenchymal stem cell [2] = experiment: Induction of neuronal differentiation in Fisher rat mesenchymal stem cells assessed as change in acetylcholine-induced membrane potential at 20 uM after 2 days by FLIPR; type: functional, cell-based
Outline: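 Rat MSCs preincubated with 20 μM for 48 h. Membrane potential read with a FLIPR membrane potential dye kit after addition of 10 μM acetylcholine, with untreated cells as reference.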

PC-12 [3] = experiment: Induction of neurite outgrowth in rat PC12 cells after 48 hrs; type: functional, cell-based
PC-12 [4] = experiment: Induction of neuronal differentiation in rat PC12 cells assessed as increase in neuron specific enolase expression after 48 hrs; type: functional, cell-based
PC-12 [5] = experiment: Induction of neuronal differentiation in rat PC12 cells assessed as increase in beta-3 tubulin expression after 48 hrs; type: functional, cell-based
Mesenchymal stem cell [6] = experiment: Induction of neuronal differentiation in Fisher rat mesenchymal stem cells assessed as change in cell morphology at 20 uM after 2 days; type: functional, cell-based
Outline: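 Bone marrow MSCs treated at 20 μM for 2 days. Morphology inspected by immunocytochemistry with anti-β-III tubulin and DAPI staining.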

[7] = Toxicity in Fisher rat mesenchymal stem cells at 20 uM after 2 days; type: cell-based; conditions: mesenchymal stem cell, 48 h
Mesenchymal stem cell [8] = experiment: Induction of neuronal differentiation in Fisher rat mesenchymal stem cells assessed as increase in beta-3 tubulin expression after 2 days; type: functional, cell-based
Outline: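 Rat bone marrow MSCs given 20 μM for 2 days, with 50 ng/mL NGF as comparator. β-III tubulin detected by Western blot and by immunocytochemistry with anti-β-III tubulin plus DAPI counterstain. More than three independent repeats.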

Mesenchymal stem cell [9] = experiment: Induction of neuronal differentiation in Fisher rat mesenchymal stem cells assessed as increase in neuron specific enolase expression after 2 days; type: functional, cell-based
Outline: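 Rat bone marrow MSCs treated over a time course. Neuron-specific enolase protein followed alongside β-III tubulin. More than three independent experiments.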

[10] = Induction of neuronal differentiation in Fisher rat mesenchymal stem cells at 20 uM after 2 days by Nissl staining; type: functional, Mesenchymal stem cell
Outline: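 Bone marrow MSCs held at 20 μM for 2 days, then Nissl stained. Differentiation estimated by counting cells. Each experiment repeated independently more than three times.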

Mesenchymal stem cell [11] = experiment: Induction of astroglial differentiation in Fisher rat mesenchymal stem cells assessed as GFAP level at 20 uM after 2 days by Western blot; type: functional, cell-based
Outline: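 Rat bone marrow MSCs exposed to 20 μM for 48 h. GFAP, the astroglial marker, detected by Western blot.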

Mesenchymal stem cell [12] = experiment: Induction of neuronal differentiation in Fisher rat mesenchymal stem cells assessed as induction of potassium current at 20 uM after 2 days by patch clamp method; type: functional, cell-based
Outline: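 Rat MSCs treated at 20 μM for 2 days. Whole-cell patch clamp records membrane K+ current under voltage pulses from -30 to 90 mV.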

Mesenchymal stem cell [13] = experiment: Induction of neuronal differentiation in Fisher rat mesenchymal stem cells assessed as induction of Chrna2 gene expression by DNA microarray; type: functional, cell-based
Mesenchymal stem cell [14] = experiment: Induction of neuronal differentiation in Fisher rat mesenchymal stem cells assessed as induction of Chrnb2 gene expression by DNA microarray; type: functional, cell-based
Mesenchymal stem cell [15] = experiment: Induction of neuronal differentiation in Fisher rat mesenchymal stem cells assessed as induction of Chrm4 gene expression by DNA microarray; type: functional, cell-based
Mesenchymal stem cell [16] = experiment: Induction of neuronal differentiation in Fisher rat mesenchymal stem cells assessed as induction of cholinergic receptor gene expression after 2 days by quantitative PCR; type: functional, cell-based; outline: as §1
Mesenchymal stem cell [17] = experiment: Induction of neuronal differentiation in Fisher rat mesenchymal stem cells assessed as induction of Fbxo2 gene expression after 2 days by quantitative PCR; type: functional, cell-based; outline: as §1

For `O=C(NO)c1ccc2[nH]c(=O)c(CCCc3ccccc3)nc2c1`, the Activity (Mesenchymal stem cell [1]) was “Dose-dependent effect”, the Activity (Mesenchymal stem cell [2]) was “Active” and the Activity (PC-12 [3]) was “Active”. For the same molecule, the Activity (PC-12 [4]) was “Active”, the Activity (PC-12 [5]) was “Active” and the Activity (Mesenchymal stem cell [6]) was “Active”. For the same molecule, the Activity [7] was “Non-toxic”, the Activity (Mesenchymal stem cell [8]) was “Dose-dependent effect” and the Activity (Mesenchymal stem cell [9]) was “Dose-dependent effect”. The Activity [10] was over 95%, the Activity (Mesenchymal stem cell [11]) was “inactive” and the Activity (Mesenchymal stem cell [12]) was “Active”. The Activity (Mesenchymal stem cell [13]) was “Active”, the Activity (Mesenchymal stem cell [14]) was “Active” and the Activity (Mesenchymal stem cell [15]) was “Active”. For the same molecule, the Activity (Mesenchymal stem cell [16]) was “Dose-dependent effect” and the Activity (Mesenchymal stem cell [17]) was “Dose-dependent effect”.

In the case of `O=C(NO)c1ccc2nc(CCCc3ccccc3)c(=O)[nH]c2c1`, the Activity (Mesenchymal stem cell [6]) is reported as “inactive”.

With `COC(=O)c1ccc2nc(CCCc3ccccc3)c(=O)[nH]c2c1` the Activity (Mesenchymal stem cell [6]) was “inactive”.

For `O=C(NOC1CCCCO1)c1ccc2nc(CCCc3ccccc3)c(=O)[nH]c2c1` (configuration not stated), the Activity (Mesenchymal stem cell [6]) was “inactive”.

For `COC(=O)c1ccc2[nH]c(=O)c(CCCc3ccccc3)nc2c1`, the Activity (Mesenchymal stem cell [6]) was “inactive”.

For `O=C(NOC1CCCCO1)c1ccc2[nH]c(=O)c(CCCc3ccccc3)nc2c1` (configuration not stated), the Activity (Mesenchymal stem cell [6]) was “inactive”.
